Laboratory results published in ChEMBL document CHEMBL1155362, “Synthesis, characterization and derivatization of some novel types of mono- and bis-imidazolidineiminothiones and imidazolidineiminodithiones with antitumor, antiviral, antibacterial and antifungal activities--part I” (Eur J Med Chem, 2009).
Converted amounts (≈) assume the structure as drawn. The source made the active and inactive calls. No cut-off for these calls is given here.

Assays:
Staphylococcus aureus [1] = test: Antibacterial activity against Staphylococcus aureus NCTC 7447 at 4 mg/ml by agar disk diffusion assay; assay type: functional; details: read-out: DIZ
Salmonella typhi [2] = test: Antibacterial activity against Salmonella typhi NCIMB 9331 at 4 mg/ml by agar disk diffusion assay; assay type: functional, Salmonella enterica subsp. enterica serovar Typhi; details: Salmonella enterica, read-out: DIZ
Bacillus subtilis [3] = test: Antibacterial activity against Bacillus subtilis NCTC 1040 at 4 mg/ml by agar disk diffusion assay; assay type: functional; details: read-out: DIZ
Human alphaherpesvirus 1 = test: Antiviral activity against HSV1 infected african green monkey Vero cells at 10^-4 dilution of 5 mg/ml by plaque formation assay; assay type: functional
Summary of the method: (§1)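 Compound dilutions prepared from a 5 mg/mL DMSO stock, using the maximum non-toxic dilution for Vero cells over 3 days; 0.1 mL virus (10³) mixed with 0.1 mL compound for 1 h at room temperature; mixture inoculated onto washed Vero monolayers in 12-well plates and adsorbed at 37 °C; 2× MEM/agarose overlay applied; read-out % reduction in plaque count versus untreated virus control.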

Hepatovirus A = test: Antiviral activity against Hepatitis A virus infected african green monkey Vero cells at 10^-4 dilution of 5 mg/ml by plaque formation assay; assay type: functional; summary of the method: as §1
Candida albicans [4] = test: Antifungal activity against Candida albicans IMRU 3669 at 4 mg/ml by agar disk diffusion assay; assay type: functional; details: read-out: DIZ
Escherichia coli = test: Antibacterial activity against Escherichia coli NCTC 10416 at 4 mg/ml by agar disk diffusion assay; assay type: functional; details: read-out: DIZ
Coxsackievirus B4 = test: Antiviral activity against Coxsackievirus B4 infected african green monkey Vero cells at 10^-4 dilution of 5 mg/ml by plaque formation assay; assay type: functional, organism-based; summary of the method: as §1
Aspergillus niger [5] = test: Antifungal activity against Aspergillus niger IMI 31726 at 4 mg/ml by agar disk diffusion assay; assay type: functional; details: read-out: DIZ
[6] = Antitumor activity against mouse EAC cells assessed as inhibition of cell viability at 50 ug/ml after 2 hrs by trypan blue exclusion assay; assay type: functional; details: Ehrlich
Summary of the method: (§2)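 EAC cells aspirated from ascitic fluid of inoculated mice and diluted in saline; 0.1 mL cell suspension, 0.8 mL RPMI 1640 and 0.1 mL compound (25, 50 or 100) incubated 2 h at 37 °C; non-viable cells counted by trypan blue exclusion; % non-viable = dead/total × 100.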

Bacillus subtilis [7] = test: Antibacterial activity against Bacillus subtilis NCIB 3610 at 1 mg/ml by agar disk diffusion assay; assay type: functional; details: Bacillus subtilis, NCIB 3610; read-out: DIZ
MCF7 [8] = test: Cytotoxicity against human MCF7 cells assessed as surviving fraction after 48 hrs by SRB assay; assay type: functional, cell-based; details: Homo sapiens, MCF7, 48 h; read-out: IC50
Summary of the method: (§3)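 Cells seeded at 10⁴ cells/well and left 24 h to attach, then exposed to […] in triplicate wells per dose. Incubation 48 h, 37 °C, 5% CO₂. Cells fixed and stained with sulforhodamine B, excess dye removed with acetic acid, bound dye taken up in Tris EDTA and read on an ELISA reader. Surviving fraction plotted against concentration.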

U-251 [9] = test: Cytotoxicity against human U251 cells assessed as reduction in surviving fraction at 2.5 ug/ml after 48 hrs by SRB assay; assay type: functional, cell-based; summary of the method: as §3
U-251 [10] = test: Cytotoxicity against human U251 cells assessed as reduction in surviving fraction at 10.0 ug/ml after 48 hrs by SRB assay; assay type: functional, cell-based; summary of the method: as §3
Aspergillus niger [11] = test: Antifungal activity against Aspergillus niger Ferm-BAM C-21 at 5 mg/ml by agar disk diffusion assay; assay type: functional; details: read-out: DIZ
Summary of the method: (§4)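 Fungi maintained on Czapek's Dox agar; agar well diffusion with 1 cm wells and […] of each concentration (1, 2.5, 5 mg/mL) in DMF; inhibition zone diameter measured.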

Bacillus subtilis [12] = test: Antibacterial activity against Bacillus subtilis NCIB 3610 at 5 mg/ml by agar disk diffusion assay; assay type: functional; details: Bacillus subtilis, NCIB 3610; read-out: DIZ
Aspergillus niger [13] = test: Antifungal activity against Aspergillus niger Ferm-BAM C-21 at 2.5 mg/ml by agar disk diffusion assay; assay type: functional; details: read-out: DIZ; summary of the method: as §4
Candida albicans [14] = test: Antifungal activity against Candida albicans IMRU 3669 by macrotube dilution assay; assay type: functional
Summary of the method: (§5)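 Macrotube twofold dilution per NCCLS/CLSI guidelines for fungi; 2 mg compound in 2.0 mL DMF, serially diluted across 14 tubes of Czapek's Dox medium, with a control tube; inoculum added to halve the concentration; 30 °C for 72 h; MIC is the lowest concentration without visible growth.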

MCF7 [15] = test: Cytotoxicity against human MCF7 cells assessed as reduction in surviving fraction at 2.5 ug/ml after 48 hrs by SRB assay; assay type: functional, cell-based; summary of the method: as §3
Aspergillus niger [16] = test: Antifungal activity against Aspergillus niger Ferm-BAM C-21 at 1 mg/ml by agar disk diffusion assay; assay type: functional; details: read-out: DIZ; summary of the method: as §4
HCT-116 [17] = test: Cytotoxicity against human HCT116 cells assessed as reduction in surviving fraction at 1 ug/ml after 48 hrs by SRB assay; assay type: functional, cell-based
Summary of the method: (§6)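 HCT116 cells seeded at 10⁴ per well and allowed to attach for 24 h; exposed to 0, 1, 2.5, 5 or 10 in triplicate for 48 h at 37 °C in 5% CO₂; fixed and stained with sulforhodamine B; bound dye recovered in Tris EDTA and read on an ELISA reader; surviving fraction plotted against concentration.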

Staphylococcus aureus [18] = test: Antimicrobial activity against Staphylococcus aureus NCTC 7447 by macrotube dilution assay; assay type: functional
HCT-116 [19] = test: Cytotoxicity against human HCT116 cells assessed as reduction in surviving fraction at 2.5 ug/ml after 48 hrs by SRB assay; assay type: functional, cell-based; summary of the method: as §6
U-251 [20] = test: Cytotoxicity against human U251 cells assessed as reduction in surviving fraction at 5.0 ug/ml after 48 hrs by SRB assay; assay type: functional, cell-based; summary of the method: as §3
[21] = Antitumor activity against mouse EAC cells assessed as inhibition of cell viability at 25 ug/ml after 2 hrs by trypan blue exclusion assay; assay type: functional; details: Ehrlich; summary of the method: as §2
Aspergillus niger [22] = test: Antifungal activity against Aspergillus niger Ferm-BAM C-21 by macrotube dilution assay; assay type: functional; summary of the method: as §5
HeLa = test: Cytotoxicity against human HeLa cells assessed as surviving fraction after 48 hrs by SRB assay; assay type: functional, cell-based; details: Homo sapiens, HeLa, 48 h; read-out: IC50; summary of the method: as §3
MCF7 [23] = test: Cytotoxicity against human MCF7 cells assessed as reduction in surviving fraction at 5.0 ug/ml after 48 hrs by SRB assay; assay type: functional, cell-based; summary of the method: as §3
MCF7 [24] = test: Cytotoxicity against human MCF7 cells assessed as reduction in surviving fraction at 1 ug/ml after 48 hrs by SRB assay; assay type: functional, cell-based; summary of the method: as §3
MCF7 [25] = test: Cytotoxicity against human MCF7 cells assessed as reduction in surviving fraction at 10.0 ug/ml after 48 hrs by SRB assay; assay type: functional, cell-based; summary of the method: as §3
U-251 [26] = test: Cytotoxicity against human U251 cells assessed as surviving fraction after 48 hrs by SRB assay; assay type: functional, cell-based; details: Homo sapiens, U-251, 48 h; read-out: IC50; summary of the method: as §3
Candida albicans [27] = test: Antifungal activity against Candida albicans IMRU 3669 at 5 mg/ml by agar disk diffusion assay; assay type: functional; details: Candida albicans, IMRU 3669; read-out: DIZ; summary of the method: as §4
Candida albicans [28] = test: Antifungal activity against Candida albicans IMRU 3669 at 2.5 mg/ml by agar disk diffusion assay; assay type: functional; details: read-out: DIZ; summary of the method: as §4
Pseudomonas aeruginosa [29] = test: Antibacterial activity against Pseudomonas aeruginosa NCIB 9016 at 1 mg/ml by agar disk diffusion assay; assay type: functional; details: Pseudomonas aeruginosa, NCIB 9016; read-out: DIZ
HCT-116 [30] = test: Cytotoxicity against human HCT116 cells assessed as reduction in surviving fraction at 5.0 ug/ml after 48 hrs by SRB assay; assay type: functional, cell-based; summary of the method: as §6
Salmonella typhi [31] = test: Antimicrobial activity against Salmonella typhi NCIMB 9331 by macrotube dilution assay; assay type: functional, Salmonella enterica subsp. enterica serovar Typhi; details: Salmonella enterica
Bacillus subtilis [32] = test: Antibacterial activity against Bacillus subtilis NCIB 3610 at 2.5 mg/ml by agar disk diffusion assay; assay type: functional; details: Bacillus subtilis, NCIB 3610; read-out: DIZ
Klebsiella pneumoniae = test: Antimicrobial activity against Klebsiella pneumoniae NCIMB 9111 by macrotube dilution assay; assay type: functional
Bacillus subtilis [33] = test: Antimicrobial activity against Bacillus subtilis NCTC 1040 by macrotube dilution assay; assay type: functional
Candida albicans [34] = test: Antifungal activity against Candida albicans IMRU 3669 at 1 mg/ml by agar disk diffusion assay; assay type: functional; details: read-out: DIZ; summary of the method: as §4
Pseudomonas aeruginosa [35] = test: Antibacterial activity against Pseudomonas aeruginosa NCIB 9016 at 5 mg/ml by agar disk diffusion assay; assay type: functional; details: Pseudomonas aeruginosa, NCIB 9016; read-out: DIZ
Pseudomonas aeruginosa [36] = test: Antibacterial activity against Pseudomonas aeruginosa NCIB 9016 at 2.5 mg/ml by agar disk diffusion assay; assay type: functional; details: Pseudomonas aeruginosa, NCIB 9016; read-out: DIZ
U-251 [37] = test: Cytotoxicity against human U251 cells assessed as reduction in surviving fraction at 1 ug/ml after 48 hrs by SRB assay; assay type: functional, cell-based; summary of the method: as §3
HCT-116 [38] = test: Cytotoxicity against human HCT116 cells assessed as reduction in surviving fraction at 10.0 ug/ml after 48 hrs by SRB assay; assay type: functional, cell-based; summary of the method: as §6
HepG2 = test: Cytotoxicity against human HepG2 cells assessed as surviving fraction after 48 hrs by SRB assay; assay type: functional, cell-based; details: hepg2; summary of the method: as §3
[39] = Antitumor activity against mouse EAC cells assessed as inhibition of cell viability at 100 ug/ml after 2 hrs by trypan blue exclusion assay; assay type: functional; details: Ehrlich; summary of the method: as §2
HCT-116 [40] = test: Cytotoxicity against human HCT116 cells assessed as surviving fraction after 48 hrs by SRB assay; assay type: functional, cell-based; details: Homo sapiens, HCT-116, 48 h; read-out: IC50; summary of the method: as §3

For `N=C1C(=S)N(c2ccc(Br)cc2)C(=O)N1c1ccc(Cl)c(C(F)(F)F)c1`, the zone of inhibition at 4000 µg/mL (Staphylococcus aureus [1]) was 17.5 mm, the zone of inhibition at 4000 µg/mL (Salmonella typhi [2]) was 16.5 mm and the zone of inhibition at 4000 µg/mL (Bacillus subtilis [3]) was 16 mm. The Activity (Human alphaherpesvirus 1) was 50%, the Activity (Hepatovirus A) was “inactive” and the zone of inhibition at 4000 µg/mL (Candida albicans [4]) was 16 mm. For the same molecule, the zone of inhibition at 4000 µg/mL (Escherichia coli) was 18 mm, the Activity (Coxsackievirus B4) was “inactive” and the zone of inhibition at 4000 µg/mL (Aspergillus niger [5]) was 16 mm.

`N=C1C(=S)N(c2ccc(Br)cc2)C(=S)N1c1ccc(Br)cc1` showed an inhibition at 50 µg/mL [6] of 70%, a zone of inhibition at 1000 µg/mL (Bacillus subtilis [7]) of 21 mm and an IC50 (MCF7 [8]) of 3.09 µg/mL (≈ 6.79 µM). For the same molecule, the Activity (U-251 [9]) was “Active”, the Activity (U-251 [10]) was “Active” and the zone of inhibition at 5000 µg/mL (Aspergillus niger [11]) was 20 mm. It also gave a zone of inhibition at 5000 µg/mL (Bacillus subtilis [12]) of 32 mm, a zone of inhibition at 2500 µg/mL (Aspergillus niger [13]) of 18 mm and an MIC (Candida albicans [14]) of 1.95 µg/mL (≈ 4.28 µM). The Activity (MCF7 [15]) was “Active”, the zone of inhibition at 1000 µg/mL (Aspergillus niger [16]) was 15 mm and the Activity (HCT-116 [17]) was “Active”. For the same molecule, the MIC (Staphylococcus aureus [18]) was 15.6 µg/mL (≈ 34.3 µM), the Activity (HCT-116 [19]) was “Active” and the Activity (U-251 [20]) was “Active”. The inhibition at 25 µg/mL [21] was 50%, the MIC (Aspergillus niger [22]) was 0.49 µg/mL (≈ 1.08 µM) and the IC50 (HeLa) was 8.93 µg/mL (≈ 19.6 µM). For the same molecule, the Activity (MCF7 [23]) was “Active”, the Activity (MCF7 [24]) was “Active” and the Activity (MCF7 [25]) was “Active”. The IC50 (U-251 [26]) was 1.28 µg/mL (≈ 2.81 µM), the zone of inhibition at 5000 µg/mL (Candida albicans [27]) was 23 mm and the zone of inhibition at 2500 µg/mL (Candida albicans [28]) was 20 mm. The zone of inhibition at 1000 µg/mL (Pseudomonas aeruginosa [29]) was 18 mm, the Activity (Human alphaherpesvirus 1) was 50% and the Activity (HCT-116 [30]) was “Active”. For the same molecule, the MIC (Salmonella typhi [31]) was 1.95 µg/mL (≈ 4.28 µM), the zone of inhibition at 2500 µg/mL (Bacillus subtilis [32]) was 25 mm and the MIC (Klebsiella pneumoniae) was 7.8 µg/mL (≈ 17.1 µM). The MIC (Bacillus subtilis [33]) was 3.9 µg/mL (≈ 8.57 µM), the zone of inhibition at 1000 µg/mL (Candida albicans [34]) was 18 mm and the Activity (Hepatovirus A) was “inactive”. For the same molecule, the zone of inhibition at 5000 µg/mL (Pseudomonas aeruginosa [35]) was 21 mm, the zone of inhibition at 2500 µg/mL (Pseudomonas aeruginosa [36]) was 19 mm and the Activity (U-251 [37]) was “Active”. For the same molecule, the Activity (Coxsackievirus B4) was “inactive”, the Activity (HCT-116 [38]) was “Active” and the IC50 (HepG2) was “Not Active”. It also gave an inhibition at 100 µg/mL [39] of 90% and an IC50 (HCT-116 [40]) of 4.56 µg/mL (≈ 10 µM).
